Data on 30 compounds can be found in ChEMBL document CHEMBL2440084, “Design and bio-evaluation of indole derivatives as potent Kv1.5 inhibitors” (Bioorg Med Chem, 2013).

Data set [1] deals with T1, Potassium voltage-gated channel subfamily A member 5 (Homo sapiens, UniProt P22460). Put plainly: Inhibition of human Kv1.5 channel expressed in HEK293 cells by whole cell patch clamp technique. It counts as cell-based. The procedure, abridged: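 HEK 293 cells stably expressing hKv1.5 were grown at 37 °C with 10% FBS and 0.2 mg/mL geneticin, trypsinized and used the same day. Whole-cell I_Kur was evoked by 500-ms steps to +60 mV from -80 mV at 0.1 Hz, at 25 °C. Compound was applied ≥5 min after current stabilized. IC50 came from cell-by-cell Hill fits, ≥3 cells per concentration, mean ± SD, n = 3.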
(Patch clamp records ionic current or voltage across a cell membrane.)

The target in data set [2] is Voltage-gated inwardly rectifying potassium channel KCNH2 (Homo sapiens, UniProt Q12809). In words: Inhibition of human ERG channel expressed in CHO cells by whole cell patch clamp technique. It counts as cell-based.
The species named for a further data set is Homo sapiens. Put plainly: Selectivity ratio of IC50 for human ERG channel to IC50 for human Kv1.5 channel.
Data set [3] has as its target T1, Potassium voltage-gated channel subfamily A member 5. In words: Inhibition of human Kv1.5 channel expressed in HEK293 cells at 10 uM by whole cell patch clamp technique. It counts as cell-based.
A further data set concerns HEK293. In words: Selectivity ratio of IC50 for sodium channel in guinea pig ventricular myocytes to IC50 for human Kv1.5 channel expressed in HEK293 cells. It counts as cell-based.
A short description of data set [4]: Inhibition of sodium channel in guinea pig ventricular myocytes by whole cell patch clamp technique. It counts as cell-based. The settings on record: Cavia porcellus, Ventricular myocyte. The essentials:
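Whole-cell I_Na was recorded in enzymatically isolated ventricular myocytes, using only quiescent, rod-shaped, striated cells, at 25 °C. Holding potential was -90 mV, with 30-ms pulses from -80 to +40 mV in 10-mV increments at 0.5 Hz. Compound was applied ≥5 min after current stabilized. IC50 came from cell-by-cell Hill fits, ≥3 cells per concentration, mean ± SD.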

The species entered for a further data set is Rattus norvegicus. Put plainly: Prolongation of atrial effective refractory period in left atrium of Sprague-Dawley rat heart after 10 mins. It counts as functional, tissue-based. The settings on record: Cardiac atrium. The essentials:
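Male SD rats (230 ± 30 g) were anesthetized with i.p. chloral hydrate. Left atrium and right ventricle were isolated into Krebs-Henseleit solution at pH 7.4, gassed with 95% O2/5% CO2. Compound was added cumulatively at 0.1, 1.0, 10 and 50 μmol/L, with 10 min equilibration each. ERP was recorded before and after compound. Values are mean ± SEM, n = 3, compared by Student's t test.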

The nature of data set [5]: Effect on ventricular effective refractory period in right ventricle of Sprague-Dawley rat heart at 0.1 to 50 umol/L after 10 mins.

SMILES strings stand for the structures.

The IC50 is the concentration that gives 50% inhibition. A lower IC50 goes with inhibition by little substance. The inhibition is the drop in the measured response relative to a control, in per cent.

Sequence of Voltage-gated inwardly rectifying potassium channel KCNH2 (Q12809 whole entry): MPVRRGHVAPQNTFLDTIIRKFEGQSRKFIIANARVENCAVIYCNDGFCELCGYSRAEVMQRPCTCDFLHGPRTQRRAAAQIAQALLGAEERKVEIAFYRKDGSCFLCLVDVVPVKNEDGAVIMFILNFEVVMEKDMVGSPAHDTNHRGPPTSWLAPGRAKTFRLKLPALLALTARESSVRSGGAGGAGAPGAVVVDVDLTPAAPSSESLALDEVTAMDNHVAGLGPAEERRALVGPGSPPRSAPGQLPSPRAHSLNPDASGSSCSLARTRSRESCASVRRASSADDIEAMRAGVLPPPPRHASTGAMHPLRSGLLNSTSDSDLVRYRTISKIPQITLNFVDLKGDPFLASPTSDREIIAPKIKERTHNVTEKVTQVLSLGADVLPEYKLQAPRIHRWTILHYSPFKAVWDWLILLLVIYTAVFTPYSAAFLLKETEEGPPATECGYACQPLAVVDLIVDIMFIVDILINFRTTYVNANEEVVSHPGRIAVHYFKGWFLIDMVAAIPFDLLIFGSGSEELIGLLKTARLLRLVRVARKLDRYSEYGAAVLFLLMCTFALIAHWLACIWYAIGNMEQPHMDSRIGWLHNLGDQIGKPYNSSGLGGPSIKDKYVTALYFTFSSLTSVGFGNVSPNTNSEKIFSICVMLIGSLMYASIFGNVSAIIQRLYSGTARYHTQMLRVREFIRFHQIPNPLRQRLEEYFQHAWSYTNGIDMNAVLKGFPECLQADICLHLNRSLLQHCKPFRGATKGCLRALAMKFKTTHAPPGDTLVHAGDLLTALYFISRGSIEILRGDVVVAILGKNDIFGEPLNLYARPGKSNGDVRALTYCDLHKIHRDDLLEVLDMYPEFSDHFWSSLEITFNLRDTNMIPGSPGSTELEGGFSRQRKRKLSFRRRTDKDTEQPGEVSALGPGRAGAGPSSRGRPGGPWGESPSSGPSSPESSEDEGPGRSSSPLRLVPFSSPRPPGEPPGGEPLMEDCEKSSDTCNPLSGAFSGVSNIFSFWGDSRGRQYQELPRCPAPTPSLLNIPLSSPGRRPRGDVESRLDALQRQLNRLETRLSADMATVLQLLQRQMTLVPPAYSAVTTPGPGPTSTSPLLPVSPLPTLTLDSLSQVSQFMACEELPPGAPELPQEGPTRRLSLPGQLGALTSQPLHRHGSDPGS
T1 sequence (P22460 whole entry): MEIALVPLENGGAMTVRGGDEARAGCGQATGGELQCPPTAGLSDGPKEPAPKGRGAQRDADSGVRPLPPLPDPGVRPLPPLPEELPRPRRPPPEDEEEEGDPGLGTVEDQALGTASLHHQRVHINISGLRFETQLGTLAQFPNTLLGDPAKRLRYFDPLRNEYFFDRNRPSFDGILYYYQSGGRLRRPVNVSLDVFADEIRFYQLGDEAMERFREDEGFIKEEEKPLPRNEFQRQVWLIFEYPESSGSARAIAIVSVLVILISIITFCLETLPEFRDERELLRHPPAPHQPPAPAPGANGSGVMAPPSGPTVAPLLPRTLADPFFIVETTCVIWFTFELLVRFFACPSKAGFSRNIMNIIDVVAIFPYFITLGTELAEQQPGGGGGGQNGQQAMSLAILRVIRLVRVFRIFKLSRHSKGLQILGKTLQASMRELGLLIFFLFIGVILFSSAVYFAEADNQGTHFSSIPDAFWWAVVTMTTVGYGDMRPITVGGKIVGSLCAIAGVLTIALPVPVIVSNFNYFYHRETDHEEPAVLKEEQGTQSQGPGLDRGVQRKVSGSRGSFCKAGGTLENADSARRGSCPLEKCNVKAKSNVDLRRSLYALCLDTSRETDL

Turning to `COC(=O)C(Cc1c[nH]c2ccccc12)NS(=O)(=O)c1ccc(OCC(C)C)cc1` (stereo not drawn), in data set [1], the IC50 was 3.56 µM and the inhibition entry was “Dose-dependent effect”.

As to `CCCCOc1ccc(S(=O)(=O)NC(Cc2ccccc2)C(=O)OC)cc1` (stereo not drawn), in data set [1], the IC50 came to 110 µM and the inhibition entry was “Dose-dependent effect”.

With `Cc1ccc(S(=O)(=O)N/N=C/c2cn(CC(=O)Nc3ccc(C)cc3C)c3ccccc23)cc1`, in data set [1], the 50% inhibitory concentration (IC50) came to 24 µM and the inhibition entry was “Dose-dependent effect”.

For `COc1ccc2c(c1)c(/C=N/NS(=O)(=O)c1ccc(C)cc1)cn2CC(=O)Nc1ccccc1`, in data set [1], the midpoint of inhibition, the IC50, lay at 3.73 µM and the inhibition entry is “Dose-dependent effect”.

On to `COc1ccc2c(c1)c(/C=N/NS(=O)(=O)c1ccc(C)cc1)cn2CC(=O)Nc1ccc(F)cc1F`, for which, in data set [1], inhibition was half-maximal at 2.18 µM (IC50) and the inhibition entry is “Dose-dependent effect”.

As to `CCCCOc1ccc(S(=O)(=O)NCCc2cn(CC(=O)Nc3ccc(OC)cc3)c3ccccc23)cc1`, in data set [1], it took 6.21 µM to reach half-maximal inhibition (IC50) and the inhibition entry was “Dose-dependent effect”.

Turning to `COC(=O)C(Cc1c[nH]c2ccccc12)NS(=O)(=O)c1ccc(C)cc1` (stereo not drawn), in data set [1], the IC50 was 4.72 µM and the inhibition result was “Dose-dependent effect”.

Consider `COc1ccc(NC(=O)Cn2cc(CCNS(=O)(=O)c3ccc(OC)cc3)c3ccccc32)cc1`, for which the IC50 in data set [2] was found to be 10.2 µM. Moreover, in data set [1], the midpoint of inhibition, the IC50, lay at 1.72 µM and the inhibition entry was “Dose-dependent effect”. The Ratio IC50 in the data set filed under Homo sapiens was 5.95.

Take `COC(=O)C(Cc1c[nH]c2ccccc12)NS(=O)(=O)c1ccc(Br)cc1` (stereo not drawn): in data set [1], it took 2.25 µM to reach half-maximal inhibition (IC50) and the inhibition entry is “Dose-dependent effect”.

In the case of `Cc1ccc(S(=O)(=O)N/N=C/c2cn(CC(=O)Nc3ccc(OC(F)(F)F)cc3)c3ccccc23)cc1`, in data set [1], half-maximal inhibition (IC50) was put at 1.52 µM and the inhibition result is “Dose-dependent effect”.

As to `CCCCOc1ccc(S(=O)(=O)NC(Cc2c[nH]c3ccccc23)C(=O)OC)cc1` (stereo not drawn), in data set [1], the IC50 is 8.37 µM and the inhibition result was “Dose-dependent effect”. The compound also showed an inhibition in data set [3] of 52%.

As for `Cc1ccc(S(=O)(=O)N/N=C/c2cn(CC(=O)Nc3ccc(F)cc3F)c3ccccc23)cc1`, the Ratio IC50 in the data set with HEK293 worked out at 459; in the data set listed under Homo sapiens, 172. Further, the results for the IC50 in data set [2], in data set [4] and in data set [1] were 43 µM, 115 µM and 0.25 µM, respectively. Besides, the results for the Activity result (in the data set filed under Rattus norvegicus; in data set [5]) were “Dose-dependent effect” and “Non-toxic”, respectively. Further, in data set [1], the inhibition entry is “Dose-dependent effect”.

As for `CCCCOc1ccc(S(=O)(=O)NCCc2cn(CC(=O)Nc3ccc(Cl)cc3)c3ccccc23)cc1`, in data set [1], the half-maximal inhibitory concentration (IC50) stood at 185 µM and the inhibition entry is “Dose-dependent effect”.

On to `Cc1ccc(S(=O)(=O)N/N=C/c2cn(CC(=O)Nc3ccc(C)c(C)c3)c3ccccc23)cc1`, for which, in data set [1], inhibition was half-maximal at 11.2 µM (IC50) and the inhibition entry is “Dose-dependent effect”.

Take `CCCCOc1ccc(S(=O)(=O)NC(Cc2c[nH]c3ccccc23)C(=O)O)cc1` (stereo not drawn): in data set [1], the half-maximal inhibitory concentration (IC50) was 65.4 µM and the inhibition result is “Dose-dependent effect”.

As to `COC(=O)C(Cc1c[nH]c2ccccc12)NS(=O)(=O)c1ccc(OC(C)C)cc1` (stereo not drawn), in data set [1], half-maximal inhibition (IC50) required 3.93 µM and the inhibition entry is “Dose-dependent effect”.

For the compound `COc1ccc(NC(=O)Cn2cc(/C=N/NS(=O)(=O)c3ccc(C)cc3)c3ccccc32)cc1`, in data set [1], the half-maximal inhibitory concentration (IC50) came to 16.9 µM and the inhibition entry was “Dose-dependent effect”.

`CCC(=O)Oc1ccc(NC(=O)Cn2cc(/C=N/NS(=O)(=O)c3ccc(C)cc3)c3ccccc32)cc1`: in data set [1], the IC50 is 2.14 µM and the inhibition entry is “Dose-dependent effect”.

In data set [2], `CCCCOc1ccc(S(=O)(=O)NCCc2c[nH]c3ccccc23)cc1` displayed an IC50 of 3.18 µM. Moreover, in data set [1], the 50% inhibitory concentration (IC50) was 9.95 µM and the inhibition entry is “Dose-dependent effect”. Further, in the data set filed under Homo sapiens, the Ratio IC50 stood at 0.32.

`Cc1ccc(S(=O)(=O)N/N=C/c2cn(CC(=O)Nc3ccccc3)c3ccccc23)cc1`: the Ratio IC50 with HEK293 turned out to be 96.3; in the data set listed under Homo sapiens it was 53.9. The IC50 in data set [2] is 43.6 µM; in data set [4], 78 µM; in data set [1] it was 0.81 µM. In addition, the inhibition entry in data set [1] was “Dose-dependent effect”.

For the compound `COC(=O)C(Cc1c[nH]c2ccccc12)NS(=O)(=O)c1ccc(OC)cc1` (stereo not drawn), in data set [1], the IC50 turned out to be 5.45 µM and the inhibition result was “Dose-dependent effect”.

`COC(=O)C(Cc1c[nH]c2ccccc12)NS(=O)(=O)c1ccc(F)cc1` (stereo not drawn): in data set [1], the concentration for half-maximal inhibition (IC50) is 6.45 µM and the inhibition result is “Dose-dependent effect”.

`Cc1ccc(S(=O)(=O)NCCc2cn(CC(=O)Nc3ccc(Cl)cc3)c3ccccc23)cc1`: in data set [1], half-maximal inhibition (IC50) was put at 12.9 µM and the inhibition result is “Dose-dependent effect”.

With `COc1ccc2c(c1)c(/C=N/NS(=O)(=O)c1ccc(C)cc1)cn2CC(=O)Nc1ccc(Cl)cc1`, the Ratio IC50 turned out to be 103 in the data set with HEK293 and 820 in the data set filed under Homo sapiens. The IC50 in data set [2] turned out to be 418 µM; in data set [4], 52.6 µM; in data set [1], 0.51 µM. For the same compound, the Activity entry in the data set listed under Rattus norvegicus is “Dose-dependent effect”; in data set [5], “Non-toxic”. The inhibition entry in data set [1] was “Dose-dependent effect”.

For `Cc1ccc(S(=O)(=O)N/N=C/c2cn(CC(=O)Nc3ccccc3Cl)c3ccccc23)cc1`, the figures for the 50% inhibitory concentration (IC50) in data set [2] and in data set [1] were 18.7 µM and 0.74 µM, respectively. Besides, the inhibition result in data set [1] is “Dose-dependent effect”. The Ratio IC50 in the data set filed under Homo sapiens amounted to 25.2.

As for `COc1ccc(S(=O)(=O)NCCc2cn(CC(=O)Nc3ccc(Cl)cc3)c3ccccc23)cc1`, in data set [1], the half-maximal inhibitory concentration (IC50) turned out to be 3.14 µM and the inhibition result was “Dose-dependent effect”.

Consider `Cc1ccc(S(=O)(=O)N/N=C/c2cn(CC(=O)Nc3cc(C)ccc3C)c3ccccc23)cc1`, for which, in data set [1], the IC50 was found to be 1.77 µM and the inhibition entry is “Dose-dependent effect”.

In the case of `COc1ccc(NC(=O)Cn2cc(CCNS(=O)(=O)c3ccc(C)cc3)c3ccccc32)cc1`, in data set [1], the midpoint of inhibition, the IC50, lay at 38.7 µM and the inhibition result was “Dose-dependent effect”.

For `Cc1ccc(S(=O)(=O)N/N=C/c2cn(CC(=O)Nc3ccc(Cl)cc3)c3ccccc23)cc1`, in data set [1], the midpoint of inhibition, the IC50, lay at 1.9 µM and the inhibition result is “Dose-dependent effect”.

For the compound `COC(=O)C(Cc1c[nH]c2ccccc12)NS(=O)(=O)c1ccc(OC2CCCC2)cc1` (stereo not drawn), in data set [1], the midpoint of inhibition, the IC50, lay at 2.38 µM and the inhibition result was “Dose-dependent effect”.
